Results pooled from the literature.
Lines come from different studies, so protocols differ. In brackets after ≈: the same amount, converted by molar mass.
Organism: Enterococcus faecalis
Read-out: microbial growth

| Structure (SMILES) | method | strain | setting | MIC |
| --- | --- | --- | --- | --- |
| CCCCCCCCCCCC(=O)C(F)(F)P(=O)(O)O | – | ATCC33186 | – | 100 µg/mL (≈ 318 µM) |
| CCCCCCCCCCCCCCCC(=O)NS(=O)(=O)OC1CCNCC1 | broth dilution | ATCC33186 | – | 12.5 µg/mL (≈ 29.9 µM) |
| COc1ccc2cc1Oc1cc(ccc1OC)CCC(N[C@@H]1CCCc3ccccc31)CCCC2 (stereo partly shown) | broth dilution | ATCC33186 | – | > 100 µg/mL |
| C=C(NC(=O)C(=C)NC(=O)c1csc(C2=N[C@@H]3c4csc(n4)[C@H]4NC(=O)c5csc(n5)[C@H]([C@](C)(O)[C@@H](C)O)NC(=O)[C@H]5CSC(=N5)/C(=C/C)NC(=O)[C@H]([C@@H](C)O)NC(=O)c5csc(n5)[C@]3(CC2)NC(=O)[C@H](C)NC(=O)C(=C)NC(=O)[C@H](C)NC(=O)[C@H]([C@@H](C)CC)N[C@@H]2C=Cc3c([C@H](C)O)cc(nc3[C@H]2O)C(=O)O[C@@H]4C)n1)C(N)=O | – | – | – | 0.12 µg/mL (≈ 0.0721 µM) |
| CN[C@@H]1[C@H](O)[C@H](NC)[C@H]2O[C@@]3(O)C(=O)C[C@@H](C)O[C@H]3O[C@@H]2[C@H]1O | broth dilution | ATCC33186 | – | 50 µg/mL (≈ 150 µM) |
| CCCCCCCCCCCC(=O)CP(=O)(O)O | – | ATCC33186 | – | 25 µg/mL (≈ 89.8 µM) |
| CCCCCCCCCCCCCCCC(=O)NS(=O)(=O)OC | broth dilution | ATCC33186 | – | 50 µg/mL (≈ 143 µM) |
| Cc1cc(Cl)ccc1-c1ccc(/C=C2\SC(=S)N(CC(=O)O)C2=O)o1 | broth dilution | VRE | drug-resistant strain | 1 to 8 µg/mL (≈ 2.54 to 20.3 µM) |
| CCCCCCCCCCCCCCCC(=O)C(F)(F)P(=O)(O)O | – | ATCC33186 | – | 100 µg/mL (≈ 270 µM) |
| CCCCCCCCCCCCCCCC(=O)NS(=O)(=O)Oc1cccc(Cl)c1 | broth dilution | ATCC33186 | – | 1.6 µg/mL (≈ 3.59 µM) |
